# Compounds with a hit are over-represented: about 1.7% of the library has one in this group of screens.
# LMPTP block: blocks human LMPTP phosphatase; 360,000 compounds, 0.22% hits; AID 651560; inhibition, % at 20 µM; P24666; recombinant LMPTP-A, OMFP fluorogenic substrate, fluorescence intensity;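 active = compounds that cut the enzyme signal by at least half of the control window in the single-dose screen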;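 also: plate controls were DMSO wells with enzyme plus substrate for no effect and substrate without enzyme for full effect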
# Target sequence (P24666 whole entry, looked up): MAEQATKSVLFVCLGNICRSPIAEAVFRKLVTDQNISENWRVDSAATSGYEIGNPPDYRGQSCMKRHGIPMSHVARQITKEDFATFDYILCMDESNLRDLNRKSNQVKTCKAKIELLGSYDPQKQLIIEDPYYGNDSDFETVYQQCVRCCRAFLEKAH
#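 Test system: LMPTP-A phosphatase enzyme. Amount: LMPTP-A at 0.625 nM final in the reaction. Reagent: OMFP substrate, 400 µM final. Times: 50 min at room temperature. Signal: endpoint fluorescence intensity from OMFP dephosphorylation. Read-out basis: % inhibition. Benchmarks: no-enzyme and uninhibited controls.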
# STEP inh: blocks human striatal-enriched tyrosine phosphatase; inhibition, % at 20 µM; 360,000 compounds, 0.25% hits; recombinant STEP, OMFP fluorogenic substrate, fluorescence; P54829;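 active = inhibition at 20 µM, scaled per plate between control wells, above about 37%, limit read from the data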;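 also: 0% = DMSO with enzyme and substrate and 100% = substrate only without enzyme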
# Target sequence (P54829 whole entry, looked up): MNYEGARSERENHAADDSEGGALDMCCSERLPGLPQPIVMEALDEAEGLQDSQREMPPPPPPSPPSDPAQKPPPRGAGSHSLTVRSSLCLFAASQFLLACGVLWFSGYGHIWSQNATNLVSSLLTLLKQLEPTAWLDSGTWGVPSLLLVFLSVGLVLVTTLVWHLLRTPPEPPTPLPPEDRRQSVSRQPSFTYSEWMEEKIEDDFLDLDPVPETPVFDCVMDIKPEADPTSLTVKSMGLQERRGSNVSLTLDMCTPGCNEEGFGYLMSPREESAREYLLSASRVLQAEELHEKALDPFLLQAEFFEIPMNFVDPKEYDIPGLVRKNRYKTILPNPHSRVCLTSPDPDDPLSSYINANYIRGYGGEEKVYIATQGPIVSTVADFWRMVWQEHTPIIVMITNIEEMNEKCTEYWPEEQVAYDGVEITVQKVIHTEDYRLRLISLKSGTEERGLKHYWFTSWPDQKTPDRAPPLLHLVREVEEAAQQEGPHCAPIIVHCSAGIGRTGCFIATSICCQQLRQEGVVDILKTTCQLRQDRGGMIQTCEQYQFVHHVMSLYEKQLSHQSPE
#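 medium = Bis-Tris buffer pH 6.0, 2.5 mM DTT, 0.005% Tween 20 | test system = STEP (striatal-enriched tyrosine phosphatase) enzyme, cell-free | measure = normalized % inhibition | compound dosing = 20 µM, 1% DMSO | also added = 25 µM OMFP | schedule = reaction 20 min, ambient temperature | measured by = fluorescence read at 480 nm ex / 540 nm em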
# DNMT1 block: DNMT1 (human) enzyme inhibition | 360,000 compounds, 0.83% hits | AID 588458 | P26358 | inhibition (reported as % activation of signal), % at 10 µM | DNMT1 molecular beacon, Hinp1I cleavage, fluorescence; in the data active = inhibition above about 50%
# SUMO1-SIM PPI: SUMO1-SIM interaction modulation. inhibition, % at 20 µM. 360,000 compounds, 0.33% hits. SUMO1 binding to a labelled peptide, TR-FRET, 1 h; in the data active = inhibition above about 37%
# Scp-1 inhibitor: blocks human Scp-1 phosphatase activity | Q9GZU7 | Recombinant Scp1, phosphopeptide, malachite green phosphate absorbance | inhibition, % at 20 µM | 340,000 compounds, 0.88% hits;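 active = inhibition above about 50% at 20 µM, limit read from the data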;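 also: plate controls were DMSO wells with enzyme for no effect and wells lacking enzyme for full effect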
#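 Test system: SCP-1 catalytic domain; Buffer or medium: Acidic Tris acetate buffer with magnesium and detergent; Also added: Phosphorylated 17-residue peptide substrate; Compound: single 20 µM dose, 1% DMSO; Schedule: enzyme reaction 45 min at room temperature, colour 5 min, stabilisation 30 min; Signal: Phosphate-binding colour reagent, absorbance read at 630 nm.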
# DNMT1 inh conf: confirmation of human DNMT1 inhibitors | shares compounds with DNMT1 block | AID 602385 | DNMT1 molecular beacon HinP1I cleavage, fluorescence | inhibition, % at 10 µM | 2,300 compounds, 8% hits;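 active = average inhibition of at least 30% in the single-concentration confirmation test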
# DNMT1 interf: shows spectral interference in the DNMT1 beacon assay. shares compounds with DNMT1 block. DNMT1 molecular beacon spectral interference counterscreen, fluorescence 485/520. activation (fluorescence interference), % at 10 µM. 2,300 compounds, 1% hits. AID 602387;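 active = activation of at least 30% at 10 µM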;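 also: DNMT1 catalytic domain with a HinP1I cleavage step and a FAM/dabcyl DNA beacon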
# Numbers without * were called inactive; nt = no result given.
SMILES,LMPTP block,STEP inh,DNMT1 block,SUMO1-SIM PPI,Scp-1 inhibitor,DNMT1 inh conf,DNMT1 interf
COc1ccc(NC(=O)Nc2ccc3c(c2)C(=O)N([C@H](C)CO)C[C@H](C)[C@@H](CN(C)C(=O)Nc2ccc(C(F)(F)F)cc2)O3)cc1,2.0,-0.2,-11.5,17.3,-1.9,nt,nt
O=C(O)COn1c(-c2ccccc2)nc2ccc([N+](=O)[O-])cc21,27.5,16.7,66.3*,11.8,81.0*,1.6,-0.9
COCCOC(=O)c1[nH]c2c(c1C)C(=O)CC(c1ccccc1)C2 (centres undefined),-0.3,2.0,0.4,0.3,-2.2,nt,nt
N#C/C(=C\c1c(N2CCC(C(N)=O)CC2)nc2ccccn2c1=O)C(=O)NCc1ccco1,-1.2,0.5,64.0*,-5.8,-4.4,5.5,2.9
Cc1ccc(NC2=C/C(=N/S(=O)(=O)c3cccs3)c3ccccc3C2=O)cc1,3.6,10.0,-8.9,-5.3,-7.3,nt,nt
COc1ccc(N2CCN(C(CNC(=O)C(=O)NCCc3c[nH]c4ccccc34)c3ccco3)CC2)cc1 (centres undefined),0.1,-3.3,77.9*,0.7,-7.6,-1.4,-1.4
CCn1cc(S(=O)(=O)NCCc2ccc(OC)c(OC)c2)cn1,0.8,0.1,82.7*,-2.4,1.0,2.9,0.3
Cc1cccc(C)c1NC(=O)COc1ccc2c(C)c(Cc3ccccc3)c(=O)oc2c1C,0.1,1.0,56.7*,1.0,-1.7,-0.1,-5.1
CCCCC(=O)N(C)c1c(C)nc2ccc(C(=O)NCc3ccccc3OC)cn12,-5.8,-0.1,-2.0,-4.8,nt,nt,nt
Cc1nc(C)c(C(=O)Nc2nc3c(C)cccc3s2)o1,4.9,7.1,78.9*,16.5,49.1,9.7,-0.5
COC(=O)C1=C(C(=O)OC)[C@@H]2Nc3ccccc3[C@@]23C[C@@H](C(=O)OC)N=C3N1,0.5,-1.2,11.6,5.9,-4.4,nt,nt
Cn1cc(/C=C(\C#N)C(=O)Nc2cccc([N+](=O)[O-])c2)c2ccccc21,3.9,3.9,60.7*,-2.6,-0.7,-2.9,-3.0
COc1cc(/C=C2\SC(=S)N(C(C(=O)O)c3ccccc3)C2=O)cc(OC)c1OC (centres undefined),3.3,-2.0,5.1,-14.2,-2.0,nt,nt
Oc1ccc(-c2cn3ccccc3n2)cc1,-1.1,1.1,152.9*,-2.4,0.2,4.7,1.9
Cc1ccccc1-c1ccc(=O)n(CC(=O)Nc2ccc(-n3cnnn3)cc2)n1,-0.2,0.9,90.0*,-2.3,5.8,1.1,1.9
O=C(O)c1cccc(-c2noc(-c3cccc(Cl)c3)n2)c1,-1.0,3.4,83.1*,14.3,-5.6,0.1,2.0
O=C(O)C1C=CCC(C(=O)O)C1 (centres undefined),-0.5,-1.8,97.9*,-2.1,nt,2.9,5.0
O=C(COc1cccc(Br)c1)NN=C1c2ccccc2-c2ccccc21,1.7,0.2,53.7*,-5.2,-33.6,0.0,-4.8
Cc1ccc(CN2C(=NC(=O)CCC(=O)O)SC3CS(=O)(=O)CC32)cc1 (centres undefined),-1.5,-0.8,1.2,-4.5,-2.5,nt,nt
CCOc1ccc(-c2nnc3sc(COc4ccc(Cl)cc4)nn23)cc1,10.7,1.1,58.2*,-2.2,-3.2,10.6,2.5
COc1ccccc1NS(=O)(=O)c1cc2c3c(c1)CCN3C(=O)CC2,0.1,3.4,84.3*,1.6,1.8,2.3,1.9
O=C(O)c1ccc(/C=C2\SC(=Nc3ccccc3)N(c3ccccc3)C2=O)cc1,-1.0,1.1,-4.2,-19.4,-10.3,nt,nt
Cc1ccc(C(=O)Nc2ccc3c4c(cccc24)CC3)cc1[N+](=O)[O-],-0.9,-0.6,-5.4,-4.4,-7.3,nt,nt
O=C1NC(=S)N/C1=C/c1ccc(Oc2ccc(C(F)(F)F)cc2[N+](=O)[O-])c(Cl)c1,-0.7,-2.3,50.8*,-0.9,8.0,1.1,3.2
CCC1CN(C(=O)N2CCC(C(=O)NCc3cccc(OC)c3OC)CC2)c2cc(C)ccc2O1 (centres undefined),1.2,-1.4,1.0,-0.3,-4.0,nt,nt
SMILES,LMPTP block,STEP inh,DNMT1 block,SUMO1-SIM PPI,Scp-1 inhibitor,DNMT1 inh conf,DNMT1 interf
Cc1ccc(OCCn2ncc3ccccc3c2=O)c(C)c1,0.4,-0.9,51.1*,2.3,-13.1,5.3,7.0
Cc1ccc(C(=O)Nn2cnnc2)cc1Cl,-0.7,-0.8,12.1,2.3,-6.5,nt,nt
COc1cccc(-c2[nH]nc3c2C(c2ccoc2)C(C#N)=C(N)O3)c1 (centres undefined),0.5,0.6,67.0*,17.9,17.1,4.3,1.4
CSc1ccc(/C=C/C(=O)OCC(=O)NC2CCCCCC2)cc1,0.1,-2.5,65.1*,-8.5,nt,0.8,5.8
CCC(CO)Oc1cc(NCc2ccccc2)c2ncn(C(C)C)c2c1 (centres undefined),0.2,-1.7,-12.0,-0.1,-0.2,nt,nt
COc1ccc(-n2nc(C(=O)NCC(=O)Nc3cccc(Cl)c3)c3ccccc3c2=O)cc1OC,34.0,10.3,59.8*,-65.5,38.1,-2.7,-7.1
CCO[C@@H]1OC(C(N)=O)=C[C@H](c2ccc(C(F)(F)F)cc2)[C@H]1CCCO,-1.8,-4.1,70.8*,-0.6,-2.7,0.7,0.5
Cc1cccc(Nc2nnc(SCC(=O)NC(=O)Nc3ccc4c(c3)OCCO4)s2)c1,-0.7,1.2,50.3*,-0.3,-5.3,-1.1,2.3
CC(Oc1ccc2c(-c3ccccc3)cc(=O)oc2c1)C(=O)NC(Cc1c[nH]c2ccc(O)cc12)C(=O)O (centres undefined),-1.0,-0.8,8.3,-0.8,27.0,nt,nt
Brc1ccc([C@H]2C=C[C@H]3CCCN4CC[C@H]2[C@@H]3[C@]42CO2)cc1,1.4,nt,nt,1.1,nt,nt,nt
CCOC(=O)Cn1nc(-c2ccc(Cl)cc2)cc1N,0.1,1.5,-6.7,0.1,-6.8,nt,nt
CCN(C(=O)COC(=O)CNC(=O)c1ccc(C)cc1)c1c(N)n(Cc2ccccc2)c(=O)[nH]c1=O,-0.7,-2.9,0.8,-1.7,-12.1,nt,nt
CCOc1ccccc1NC(=O)Nc1ccc2c(c1)OCO2,0.8,-1.8,1.3,4.7,-9.2,nt,nt
CC(C)NC(=O)C1C(c2ccccc2)=Nc2ccccc2N1C(=O)c1cc(Cl)cc(Cl)c1 (centres undefined),2.4,nt,nt,-5.0,nt,nt,nt
CCN(CC)c1ccc2nc3c4ccccc4c(=O)cc-3oc2c1,nt,nt,nt,nt,-0.9,nt,nt
O=C1Nc2ccc3c(c2C1=Cc1cc2c(cc1Br)OCO2)OCO3,20.6,2.8,67.1*,1.2,15.5,1.2,0.8
C/C(=N/NC(=O)c1ccc(Br)o1)c1cccs1,-0.8,-0.5,0.6,-14.0,-5.0,nt,nt
Cc1ccc(S(=O)(=O)N2CCC(C(=O)NCCCN3CCOCC3)CC2)cc1C,-9.4,0.8,-1.1,-32.0,-1.1,nt,nt
CCn1c(CC(=O)Nc2ccccc2)n[nH]c1=S,-3.8,-3.9,82.1*,1.6,-12.1,6.1,7.2

# Bioassay records as filed in PubChem.
